# According to ChEMBL document CHEMBL2150893, “Synthesis of β-ionone derived chalcones as potent antimicrobial agents” (2012):
# Calls of active or inactive are those of the source. No cut-off for these calls is given here.
# Assays:
# Bacillus subtilis = experiment: Antibacterial activity against Bacillus subtilis MTCC 2451 after 24 hrs by serial dilution method; format: functional; conditions: MTCC 2451, 24 h
# How it was run: (§1)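 Serial tube dilution MIC. Strains were grown in nutrient broth to an OD600 of 0.4-0.6. Compounds were tested at 0.78, 1.56, 3.12, 6.25, 12.5, 25 and 50 µg/ml, each in a separate tube containing 5 ml nutrient broth plus 1 ml compound solution. Tubes were incubated 24 h with shaking at 180 rpm. Growth was followed by optical density at 600 nm.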
# [1] = Antifungal activity against Cryptococcus gastricus MTCC 1715 after 24 hrs by serial dilution method; format: functional; conditions: Goffeauzyma gastrica
# How it was run: (§2)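 Fungal MIC by serial tube dilution. Dilutions of test compounds (1.9–500 µg/ml) were made from stock solution. Each tube held 1 ml nutrient broth and received 20 µl of standard strain culture.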
# Staphylococcus aureus = experiment: Antibacterial activity against Staphylococcus aureus MTCC 96 after 24 hrs by serial dilution method; format: functional; conditions: MTCC 96, 24 h; how it was run: as §1
# Escherichia coli = experiment: Antibacterial activity against Escherichia coli MTCC 82 after 24 hrs by serial dilution method; format: functional; conditions: MTCC 82, 24 h; how it was run: as §1
# Pseudomonas aeruginosa = experiment: Antibacterial activity against Pseudomonas aeruginosa MTCC 2642 after 24 hrs by serial dilution method; format: functional; conditions: MTCC 2642, 24 h; how it was run: as §1
# Salmonella typhi = experiment: Antibacterial activity against Salmonella typhi after 24 hrs by serial dilution method; format: functional, Salmonella enterica subsp. enterica serovar Typhi; conditions: Salmonella enterica
# How it was run: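 Serial tube dilution MIC in nutrient broth. Bacteria were grown until OD600 reached 0.4-0.6. Tubes held 5 ml broth plus 1 ml compound at 0.78, 1.56, 3.12, 6.25, 12.5, 25 or 50 µg/ml and were shaken at 180 rpm for 24 h. Initial medium OD was read at 600 nm.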
# Klebsiella pneumoniae = experiment: Antibacterial activity against Klebsiella pneumoniae MTCC 530 after 24 hrs by serial dilution method; format: functional, organism-based
# Aspergillus niger = experiment: Antifungal activity against Aspergillus niger MTCC 1344 after 24 hrs by serial dilution method; format: functional; conditions: MTCC 1344, 24 h; how it was run: as §2
# Saccharomyces cerevisiae = experiment: Antifungal activity against Saccharomyces cerevisiae MTCC 172 after 24 hrs by serial dilution method; format: functional; conditions: MTCC 172, 24 h; how it was run: as §2
# Candida albicans = experiment: Antifungal activity against Candida albicans MTCC 3018 after 24 hrs by serial dilution method; format: functional; conditions: MTCC 3018, 24 h; how it was run: as §2
# Nannizzia gypsea = experiment: Antifungal activity against Microsporum gypseum MTCC 4490 after 24 hrs by serial dilution method; format: functional; conditions: MTCC 4490, 24 h; how it was run: as §2
SMILES,MIC (Bacillus subtilis),MIC [1],MIC (Staphylococcus aureus),MIC (Escherichia coli),MIC (Pseudomonas aeruginosa),MIC (Salmonella typhi),Activity (Klebsiella pneumoniae),MIC (Aspergillus niger),MIC (Saccharomyces cerevisiae),MIC (Candida albicans),MIC (Nannizzia gypsea)
CC1=C(/C=C/C(=O)/C=C/c2cccnc2)C(C)(C)CCC1,6.25 µg/mL,> 100 µg/mL,6.25 µg/mL,12.5 µg/mL,12.5 µg/mL,> 100 µg/mL,inactive,3.9 µg/mL,10.5 µg/mL,35 µg/mL,> 100 µg/mL
CC1=C(/C=C/C(=O)/C=C/c2ccccc2Cl)C(C)(C)CCC1,0.78 µg/mL,> 100 µg/mL,1.56 µg/mL,1.56 µg/mL,12.5 µg/mL,> 100 µg/mL,–,33.5 µg/mL,12.5 µg/mL,11.5 µg/mL,94 µg/mL
CC1=C(/C=C/C(=O)/C=C/c2ccc(Br)cc2)C(C)(C)CCC1,–,–,–,> 100 µg/mL,> 100 µg/mL,> 100 µg/mL,–,–,–,–,–
COc1ccc(/C=C/C(=O)/C=C/C2=C(C)CCCC2(C)C)cc1,–,–,25 µg/mL,> 100 µg/mL,–,> 100 µg/mL,–,–,–,–,–
O=C(O)c1cn(C2CC2)c2cc(N3CCNCC3)c(F)cc2c1=O [CIPROFLOXACIN],0.75 µg/mL,–,1.2 µg/mL,0.9 µg/mL,1.8 µg/mL,–,–,–,–,–,–
CC1=C(/C=C/C(=O)/C=C/c2ccccc2[N+](=O)[O-])C(C)(C)CCC1,3.12 µg/mL,58.4 µg/mL,6.25 µg/mL,12.5 µg/mL,3.12 µg/mL,25 µg/mL,inactive,32.4 µg/mL,42.5 µg/mL,> 100 µg/mL,> 100 µg/mL
CC1=C(/C=C/C(=O)/C=C/c2ccccc2F)C(C)(C)CCC1,–,> 100 µg/mL,> 100 µg/mL,> 100 µg/mL,–,> 100 µg/mL,–,9.9 µg/mL,11.4 µg/mL,44.5 µg/mL,> 100 µg/mL
CC1=C(/C=C/C(=O)/C=C/C=C/c2ccccc2)C(C)(C)CCC1,3.12 µg/mL,55.5 µg/mL,6.25 µg/mL,6.25 µg/mL,> 100 µg/mL,50 µg/mL,inactive,25 µg/mL,80 µg/mL,> 100 µg/mL,> 100 µg/mL
CC1=C(/C=C/C(=O)/C=C/c2cccc3ccccc23)C(C)(C)CCC1,25 µg/mL,> 100 µg/mL,25 µg/mL,55.5 µg/mL,–,–,–,55 µg/mL,> 100 µg/mL,71.5 µg/mL,98 µg/mL
CC1=C(/C=C/C(=O)/C=C/c2ccc(Cl)cc2)C(C)(C)CCC1,6.25 µg/mL,> 100 µg/mL,25 µg/mL,3.12 µg/mL,12.5 µg/mL,> 100 µg/mL,inactive,> 100 µg/mL,12.5 µg/mL,> 100 µg/mL,> 100 µg/mL
CC1=C(/C=C/C(=O)/C=C/c2ccc([N+](=O)[O-])cc2)C(C)(C)CCC1,3.12 µg/mL,90.4 µg/mL,25 µg/mL,6.25 µg/mL,12.5 µg/mL,> 100 µg/mL,–,9.6 µg/mL,19.5 µg/mL,11.2 µg/mL,82 µg/mL
CC1=C(/C=C/C(=O)/C=C/c2ccc(F)cc2)C(C)(C)CCC1,25 µg/mL,> 100 µg/mL,25.5 µg/mL,> 100 µg/mL,–,–,–,15.6 µg/mL,15.6 µg/mL,12.5 µg/mL,> 100 µg/mL
CC1=C(/C=C/C(=O)/C=C/c2ccccc2C)C(C)(C)CCC1,25 µg/mL,> 100 µg/mL,> 100 µg/mL,30.5 µg/mL,–,55.5 µg/mL,inactive,> 100 µg/mL,96 µg/mL,72 µg/mL,> 100 µg/mL
CC1=C(/C=C/C(=O)/C=C/c2ccccc2Br)C(C)(C)CCC1,40.2 µg/mL,> 100 µg/mL,25 µg/mL,–,> 100 µg/mL,–,–,7.6 µg/mL,3.9 µg/mL,31.2 µg/mL,> 100 µg/mL
COC1=CC(=O)C[C@@H](C)[C@]12Oc1c(Cl)c(OC)cc(OC)c1C2=O [GRISEOFULVIN],–,1.9 µg/mL,–,–,–,–,–,1.9 µg/mL,1.9 µg/mL,1.9 µg/mL,1.9 µg/mL
CC1=C(/C=C/C(=O)/C=C/c2ccoc2)C(C)(C)CCC1,22.5 µg/mL,72.5 µg/mL,–,> 100 µg/mL,> 100 µg/mL,74 µg/mL,–,61.4 µg/mL,> 100 µg/mL,74 µg/mL,> 100 µg/mL
COc1ccccc1/C=C/C(=O)/C=C/C1=C(C)CCCC1(C)C,25 µg/mL,> 100 µg/mL,22.2 µg/mL,31.5 µg/mL,> 100 µg/mL,> 100 µg/mL,–,92.5 µg/mL,61.4 µg/mL,> 100 µg/mL,88.5 µg/mL
CC1=C(/C=C/C(=O)/C=C/c2ccc(C#N)cc2)C(C)(C)CCC1,> 100 µg/mL,> 100 µg/mL,42 µg/mL,37 µg/mL,–,> 100 µg/mL,–,52.4 µg/mL,> 100 µg/mL,80 µg/mL,90.5 µg/mL
COc1cc(/C=C/C(=O)/C=C/C2=C(C)CCCC2(C)C)cc(OC)c1OC,> 100 µg/mL,–,19.5 µg/mL,–,22.5 µg/mL,45 µg/mL,inactive,–,–,–,–
CC1=C(/C=C/C(=O)/C=C/c2ccc(Cl)c(Cl)c2)C(C)(C)CCC1,25 µg/mL,–,32.5 µg/mL,22 µg/mL,–,> 100 µg/mL,–,–,–,–,–
COc1ccc(/C=C/C(=O)/C=C/C2=C(C)CCCC2(C)C)cc1OC,22.5 µg/mL,–,–,42 µg/mL,55.5 µg/mL,> 100 µg/mL,–,–,–,–,–
COc1ccccc1/C=C/C=C/C(=O)/C=C/C1=C(C)CCCC1(C)C,25 µg/mL,19.5 µg/mL,> 100 µg/mL,> 100 µg/mL,32.5 µg/mL,> 100 µg/mL,–,80 µg/mL,34 µg/mL,> 100 µg/mL,71.5 µg/mL
CC1(C)S[C@@H]2[C@H](NC(=O)[C@H](N)c3ccc(O)cc3)C(=O)N2[C@H]1C(=O)O [AMOXICILLIN],0.5 µg/mL,–,0.5 µg/mL,0.12 µg/mL,1 µg/mL,0.9 µg/mL,–,–,–,–,–
OC(Cn1cncn1)(Cn1cncn1)c1ccc(F)cc1F [FLUCONAZOLE],–,31.2 µg/mL,–,–,–,–,–,1.9 µg/mL,1.9 µg/mL,3.9 µg/mL,1.9 µg/mL
CC1=C(/C=C/C(=O)/C=C/c2ccccc2)C(C)(C)CCC1,3.12 µg/mL,78 µg/mL,3.12 µg/mL,1.56 µg/mL,12.5 µg/mL,12.5 µg/mL,inactive,> 100 µg/mL,61.5 µg/mL,> 100 µg/mL,> 100 µg/mL
CC1=C(/C=C/C(=O)/C=C/c2ccc(C)cc2)C(C)(C)CCC1,25 µg/mL,> 100 µg/mL,> 100 µg/mL,–,65 µg/mL,> 100 µg/mL,–,> 100 µg/mL,40.5 µg/mL,46 µg/mL,> 100 µg/mL
